# Test results reported in ChEMBL document CHEMBL4513216, “Probing the Open Global Health Chemical Diversity Library for Multistage-Active Starting Points for Next-Generation Antimalarials” (ACS Infect Dis, 2020).
# Test: Toxicity liver stage against HepG2, at 10uM
# Format: cell-based
# Design: test concentration 10 uM, cell line HepG2-A16-CD81EGFP
# Conditions: human, HepG2-A16-CD81EGFP cells; read-out: INHIBITION
# Summary of the method: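 Uninfected HepG2-A16-CD81EGFP cells, 3 × 10^3 per well, 1536-well, plated on prespotted compound at 10 μM final, parasite-free screening media added to match infected plates; puromycin 10 μM positive, DMSO 0.5% negative; run in parallel with 48 h PbLuc assay at 37 °C, 5% CO2; viability by CellTiter-Glo luminescence, normalized to controls.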
row,SMILES,cytotoxicity at 10 µM
1,COCc1cc(CC2(NCc3ccccc3Cl)COC2)no1,-9.09%
2,CC(C)(C)c1c[nH]c([C@@H]2COCCN2C2CCNCC2)n1,6.07%
3,O=C1CO[C@H]2CN(Cc3ccc4c(c3)OCO4)C[C@H]2N1,0.801%
4,COc1ccccc1CN1CC(OC)CN(C(=O)OCC(C)C)CC1=O (stereo unspecified),-12%
5,COC1CCN(C(=O)NCC(N)=O)CC(=O)N(C)c2ccccc21 (stereo unspecified),4.79%
6,CN1C(=O)CCc2cc(NC(=O)C3CCCC3)ccc21,-9.79%
7,Cc1cc(CNC(=O)COc2ccccc2F)c(C)o1,-2.33%
8,O=C(NC1(c2nc(C3CC3)no2)CCCCC1)c1cccnc1O,-8.92%
9,O=C(NCc1cccs1)NCC(O)c1ccoc1 (stereo unspecified),-11.9%
10,CN1C(=O)CCC12CCN(Cc1ccco1)CC2,1.61%
11,CC(C)COCC1CN(Cc2ccsc2)Cc2ncn(C)c21 (stereo unspecified),6.61%
12,O=C(C1CC=CC1)N1CCc2ncnc(-c3ccncc3)c2CC1,2.31%
13,CCOCCNS(=O)(=O)c1cc(C)c2nc(O)cc(C)c2c1,-4.77%
14,CCc1nnc(SCc2nonc2C)n1C1CC1,0.649%
15,CC(C)C(=O)N1CCCC(Cc2cccnc2)C1 (stereo unspecified),-1.55%
16,O[C@@H]1C[C@H]2CN(CC3CCCCC3)[C@H](Cc3ccccc3)CN2C1,0.13%
17,Cc1ocnc1C(=O)N(C)[C@@H]1CC[C@@H](Oc2ccccc2)[C@@H]1O,-0.658%
18,Cc1nn(C)cc1S(=O)(=O)N[C@@H]1CC[C@@H](n2ccnc2C)[C@@H]1O,-3.43%
19,CO[C@H]1CN(C(=O)c2cn3cc(C)ccc3n2)CC[C@@]12CCCO2,3.6%
20,Cc1cccc(-c2nccnc2C2CCCN(C)C2)c1 (stereo unspecified),0.83%
21,CNc1cccc(CC2COCCN(C(=O)c3cncs3)C2)n1 (stereo unspecified),6.42%
22,CN(c1ccccc1)c1ccc(CC2CCCN(CCO)C2)nn1 (stereo unspecified),-9.3%
23,COc1ccc(-c2nccc(C3CCCN3C)n2)cc1 (stereo unspecified),9.97%

row,SMILES,cytotoxicity at 10 µM
1,Cc1cc(N(C)C)nc(C2(C)CCCN2C(=O)c2cnccn2)n1 (stereo unspecified),-1.19%
2,CCOc1cccc(CNC(=O)C(C)(C)C#N)c1OC(F)F,-45.5%
3,CS(=O)(=O)NC(=O)c1ccn(-c2cccc(Br)c2)n1,-3.64%
4,Oc1c(F)cc(CNc2cccc(-c3nnc[nH]3)c2)cc1F,-44.2%
5,Cc1cc(NC(=O)NCCC(=O)N2CCCc3ccccc32)no1,-5.96%
6,CCOc1ccccc1C(=O)N1CCn2c(nnc2C(F)(F)F)C1,-2.99%
7,CC(=O)N1CCCN(S(=O)(=O)c2cc3ccccc3o2)CC1,18.8%
8,CCc1ccc(CNC(=O)CCNc2ncccn2)s1,3.73%
9,CN(C)C1Cc2ccccc2N(S(=O)(=O)c2ccc(C#N)cc2)C1 (stereo unspecified),2.91%
10,CS(=O)(=O)NC1CCCN(Cc2ccc(OCc3ccccn3)cc2)C1 (stereo unspecified),1.8%
11,CS(=O)(=O)NC1CCCN(Cc2ccccn2)C1 (stereo unspecified),4.74%
12,COC(=O)CCNC(=O)c1cc(Br)c2c(c1)OCCO2,11%
13,Cc1cc2n(n1)CC(CNC1CCN(Cc3ccncc3)CC1)CN2 (stereo unspecified),1.78%
14,Cc1ccc(C(=O)NC2CCOc3ccccc32)cc1S(C)(=O)=O (stereo unspecified),-3.83%
15,COc1ccc(-c2cnc(CN3CCCC3Cn3cncn3)o2)cc1 (stereo unspecified),3.41%
16,CCN(C(c1ccc(OC)cc1)c1cccnc1)S(C)(=O)=O (stereo unspecified),9.62%
17,O=C(NCC(O)c1ccc(Cl)c(F)c1)NC1CC=CC1 (stereo unspecified),-2.41%
18,CN(Cc1cccc(C#N)c1)Cn1nc(C(C)(C)C)ccc1=O,-1.64%
19,Cc1ccc(Br)c(S(=O)(=O)NCc2cnn(C)c2)c1,6.95%
20,CN(CCc1nccs1)C(=O)C1(C#N)CCCCC1,2.91%
21,O=S(=O)(NCc1cccnc1OC1CCCC1)N1CCOCC1,1.46%
22,CC(C)c1nc(S(=O)(=O)N2CCSc3ccccc32)c[nH]1,2.7%
23,N#Cc1ccc(N2CCN(c3cnccn3)CC2)cc1C(F)(F)F,38.6%

row,SMILES,cytotoxicity at 10 µM
1,Cn1cc(S(=O)(=O)NCCc2nnc3ccccn23)cn1,8.43%
2,CSC1(CNC(=O)NC(C)c2ccc(F)cc2)CCOCC1 (stereo unspecified),6.88%
3,N#Cc1cccc(OCCN2CCNC(=O)C2c2cccs2)c1 (stereo unspecified),6.76%
4,Clc1ccc(Cc2nc(CNCCn3cccn3)cs2)cc1,-1.86%
5,COc1cccc(CNCc2cccnc2-n2cccn2)c1OC,2.86%
6,COc1cccc(NC(=O)NC2(c3noc(CN(C)C)n3)CCCC2)c1,2.6%
7,CSc1ccc(OCCN2CCNC(=O)C2C)cc1 (stereo unspecified),8.57%
8,Cc1cc(=O)n2nc(Oc3ccc(Cl)c(C)c3)sc2n1,-19%
9,Cc1cc2n(n1)CC(CNC1CCN(Cc3ccccc3C)CC1)CN2 (stereo unspecified),3.69%
10,NC(=O)CN1CCCN(C(=O)c2ccn(-c3cccc(F)c3)n2)CC1,14.3%
11,O=C(Cc1ccccc1F)N1CCN(C(=O)c2ccoc2)CC1,1.16%
12,COc1cc(N2CCC3(CC2)CNC(=O)CO3)ncn1,2.57%
13,Cn1cc(C(=O)N2CCO[C@@H]3CN(C4CCC4)C[C@@H]3C2)cn1,8.55%
14,CCS(=O)(=O)N1CCN(C)c2ncccc2C1,2.88%
15,CC(=O)N1CCC2(CCN(C(=O)c3ccc(C)c(C(F)(F)F)c3)CC2)C1,3.73%
16,CCc1ncc(-c2nccn2-c2cccc(CC(=O)O)c2)cn1,10.2%
17,CN1CC2(CCCN(C(=O)Cc3cccc(O)c3)C2)OC1=O (stereo unspecified),4.61%
18,O=C(c1ccc(-c2nc[nH]n2)cc1)N1CC[C@H](CO)[C@@H](O)C1,0.466%
19,O=C(CCc1cn[nH]c1)N1C[C@@H](CN2CCOCC2)C[C@H](CO)C1,3.13%
20,CS(=O)(=O)c1cnc(C2CCCC2)nc1C1CCCNC1 (stereo unspecified),-6.35%
21,COCCN(CC1CC1)c1nc(CCN)nc2ccccc12,9.22%
22,CSCC(=O)N1CCC(Oc2cccc(C)c2)CC1,1.98%
23,CN(CCc1ccccn1)C(=O)CCC1CCCN(c2ncccn2)C1 (stereo unspecified),1.64%

row,SMILES,cytotoxicity at 10 µM
1,CN(C)[C@@H]1C[C@@H](CO)N(C(=O)Nc2ccc(SC(F)(F)F)cc2)C1,-0.187%
2,Cc1ccsc1[C@@H]1CCN(C(=O)c2ccc(-c3cc[nH]n3)cc2)C[C@H]1O,4.28%
3,CN(CCN1CCCCCC1)C(=O)c1cc(CN2CCCC(O)C2)on1 (stereo unspecified),-0.641%
4,COc1ccc(-n2nc(C(C)C)nc2COC(C)C)cc1,1.56%
5,CCCN(Cc1nccn1C)C(=O)C(CC)Nc1cccc(OC)c1 (stereo unspecified),0.417%
6,c1ccc2c3c([nH]c2c1)CN(Cc1cc2n(n1)CCNC2)CC3,3.06%
7,CC1CCc2n[nH]c(C(=O)N3CCc4c(nc(N(C)C)[nH]c4=O)C3)c2C1 (stereo unspecified),21.4%
8,Cc1nc(N(C)CCCc2nccn2C)c2c(C)nn(C)c2n1,5.84%
9,CC(C)[C@@H](C)NC1CCN(c2ccc(-n3ccnc3)cc2)CC1,0.487%
10,CCCn1cnnc1CN(C)C(=O)CCC(=O)Nc1cc(C)ccc1F,16.1%
11,Cc1ccc(S(N)(=O)=O)cc1C(=O)N1CCc2c(ncnc2N(C)C)C1,-2.71%
12,CCc1cc(N[C@H](C(N)=O)C(C)C)n2nc(C)c(C)c2n1,5.88%
13,CCCc1nc(C(=O)NC(COC)c2ccnn2C)cs1 (stereo unspecified),-2.37%
14,Cc1cccnc1CC(C)N(C)C(=O)c1cccs1 (stereo unspecified),-1.02%
15,Cn1ccnc1CN1CCC(c2nnc(Cn3cccn3)n2C)CC1,17.4%
16,CC(C)(NC(=O)C1CCN(C2CCCCC2)CC1)c1nnc(N)s1,6.17%
17,COc1cccc(N2CCN(C(=O)CCO)CC2=O)c1,3.75%
18,CC(c1cc(F)ccc1F)N(C)Cc1nc2c(cnn2C)c(=O)[nH]1 (stereo unspecified),-7.8%
19,CC(=O)N1CCCN(C(=O)NCCNc2ccccn2)CC1,-4.07%
20,c1ccc2oc(CN3CCCC(Cn4cncn4)C3)nc2c1 (stereo unspecified),-7.3%
21,CCn1ccnc1CN1CCCN(C(=O)c2ccsc2)CC1,-6.63%
22,COC(=O)c1cccn1C1CCN(C(=O)c2cc(C)ccc2O)CC1,-3.22%
23,CC(O)CN1CCN(C(=O)c2ccc(Br)o2)CC1 (stereo unspecified),-8.6%

row,SMILES,cytotoxicity at 10 µM
1,CCCc1noc(CN2CCCC2c2ccsc2)n1 (stereo unspecified),-18.8%
2,COc1c(C2CCCN2C(=O)Cc2c(C)noc2C)c(C)nn1C (stereo unspecified),-12.9%
3,CCn1cc(-c2cncn2CCc2ccc3c(c2)OCCO3)cn1,18.7%
4,CC(=O)N1CCN(c2cncc(C3CCNCC3)n2)CC1,16.8%
5,CNC(=O)C1(N2CCC[C@H]2C(=O)NC2CC2)CCCCC1,-1.69%
6,Cn1nccc1CN1CCOC(c2cccc(-c3cncnc3)n2)C1 (stereo unspecified),0.88%
7,CN1C(Cn2cccn2)C[C@@H]2CN(C(=O)c3cccc(C#N)c3)CC[C@@H]21 (stereo partly specified),3.1%
8,O=C1CC2(CNCCN(C(=O)Nc3ccccc3)C2)CN1 (stereo unspecified),2.23%
9,CC(=O)N1CCN(Cc2ccsc2)CC2(CC(=O)N(C)C2)C1 (stereo unspecified),-1.27%
10,CCN(CC)Cc1cn2c(n1)CN(Cc1c(C)noc1C)CC2,-0.0472%
11,Cc1cnccc1-c1cnn(CCNC(=O)c2cccnc2)c1C1CC1,4.34%
12,CCOC1COC2(CCN(c3cccc(C)n3)CC2)C1 (stereo unspecified),-2.16%
13,CNc1cc(C2CCCNC2)nc(C)n1 (stereo unspecified),8.37%
14,Cc1oncc1C(=O)N1CC[C@H]2[C@H](C[C@@H](CN3CCCC3)N2C)C1,0.286%
15,OCCN1CCC(F)(F)C2(CCN(c3cnccn3)C2)C1 (stereo unspecified),8.24%
16,CCS(=O)(=O)N1C[C@@H](OCc2ccccn2)[C@@H]2OCCC[C@@H]21,-2.31%
17,O=C(C1CCCC1)N1C[C@@H]2CCN(c3cnccn3)C[C@@H]2C1,3.44%
18,N#CC1Sc2nnc(-c3ccccc3Br)n2N=C1N (stereo unspecified),-4.81%
19,COCCN1C(=O)[C@@H]2CC[C@H]1CN(Cc1nnc(C3CC3)o1)C2,11.6%
